Reference: ChEMBL document CHEMBL4680165, “β-Lactams with antiproliferative and antiapoptotic activity in breast and chemoresistant colon cancer cells” (Eur J Med Chem, 2020)
Active and inactive are the calls of the source. No cut-off for these calls is given here.

Legend:
Bos taurus = organism: Bos taurus; test: Inhibition of bovine brain tubulin polymerization at 10 uM measured at 30 sec interval for 30 mins in presence of GTP by turbidimetry-based spectrophotometric method
HT-29 [1] = test: Antiangiogenic activity in human HT29 cells assessed as reduction in IL-1beta secretion at 5 uM after 24 hrs by ELISA; type: functional, cell-based
Outline: (§1)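 HT-29 cells at 5 x 10^4 per well, cultured 24 h and then exposed to 5 µM compound. Conditioned medium collected on ice and stored at -80 °C. Cytokines and angiogenic, vascular-injury and chemokine factors measured by multiplex panels with overnight supernatant incubation (Angiogenesis Panel 1 and Vascular Injury Panel 2 same day). Medium undiluted except 1:4 for Vascular Injury Panel 2. Secretion normalised to lysate protein by BCA.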

HT-29 [2] = test: Induction of apoptosis in human HT29 cells assessed as necrotic cells at 1 uM after 48 hrs by Annexin V-FITC and propidium iodide staining based flow cytometry (reference value: 3 %); type: functional
Outline: (§2)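 HT-29 cells were treated at 1 µM for 24, 48 and 72 h against an untreated control. Cells were stained with Annexin V in binding buffer (HEPES pH 7.4, NaCl, CaCl2) for 30 min on ice in the dark, washed, resuspended in PI-containing buffer and read at once by flow cytometry. Quadrants: early apoptotic, late apoptotic, necrotic (Annexin V−/PI+).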

HT-29 [3] = test: Cell cycle arrest in human HT-29 cells assessed as accumulation at sub-G1 phase at 1 uM measured after 48 hrs by PI staining based flow cytometry analysis (reference value: 2.5 %); type: functional
Outline: (§3)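 Cells (1 × 10^5/well) were treated at 1 µM for 24, 48 and 72 h; vehicle was 0.1% v/v ethanol. Cells were trypsinised, fixed in ice-cold 70% ethanol overnight at −20 °C, then stained with PI (50 µg/mL) plus DNase-free RNase A (50 µg/mL) at 37 °C for 30 min. DNA content of 10,000 cells per group was read by flow cytometry at 488 nm.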

MCF7 [4] = test: Induction of apoptosis in human MCF7 cells assessed as total apoptotic cells at 0.1 uM after 48 hrs by Annexin V-FITC and propidium iodide staining based flow cytometry (reference value: 10 %); type: functional
Outline: (§4)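 MCF-7 cells were seeded at 1 × 10^5 cells/mL and treated for 48 h at 0.01, 0.1 and 1 µM; vehicle was 0.1% v/v ethanol. Annexin V staining was done on ice in the dark for 30 min in HEPES/NaCl/CaCl2 binding buffer, followed by PI. Flow cytometry scored early apoptotic (Annexin V+/PI−) and late apoptotic (Annexin V+/PI+) cells; total apoptotic is Annexin V-positive cells.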

HT-29 [5] = test: Cell cycle arrest in human HT-29 cells assessed as accumulation at G2/M phase at 1 uM measured after 72 hrs by PI staining based flow cytometry analysis (reference value: 11 %); type: functional; outline: as §3
MCF7 [6] = test: Induction of apoptosis in human MCF7 cells assessed as downregulation of survivin expression level at 0.05 to 0.5 uM after 48 to 72 hrs by Western blot analysis; type: functional, cell-based; settings: dose 0.05-0.5 µM, time 48-72 hrs
Outline: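 MCF-7 cells (1 × 10^5 per flask) were treated at 0.05, 0.1 and 0.5 µM for 48 and 72 h; vehicle was 0.1% v/v ethanol. Lysis was in RIPA buffer with protease and phosphatase inhibitors. Equal protein (BCA) was run on 12% SDS-PAGE and blotted for Mcl-1, Bcl-2 and survivin, with GAPDH as loading control and ECL detection. Three independent experiments.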

MCF7 [7] = test: Induction of apoptosis in human MCF7 cells assessed as late apoptotic cells after 48 hrs by Annexin V-FITC and propidium iodide staining based flow cytometry; type: functional, cell-based; settings: dose 10-1000 nM; outline: as §4
[8] = molecular target: UDP-glucuronosyltransferases (UGTs) (Homo sapiens, UniProt O60656+O75310+O75795+P06133+P0DTE4+P0DTE5+P16662+P19224+P22309+P22310+P35503+P35504+P36537+P54855+Q6UWM9+Q9BY64+Q9HAW7+Q9HAW8+Q9HAW9); test: Metabolic stability in human liver microsomes assessed as UGT-mediated N-glucuronidation by measuring half life at 3 uM measured up to 45 mins by LC-MS/MS analysis; type: ADME; settings: liver microsomes
Outline: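 Pooled human liver microsomes (0.5 mg/mL protein final) with alamethicin (25 µg/mg) in 0.1 M phosphate pH 7.4, compound 3 µM final (0.25% DMSO), preincubated 37 °C. Reaction started with UDPGA (1 mM final). Sampled at 0, 5, 15, 30, 45 min into methanol, analysed by LC-MS/MS. Minus-UDPGA control run 45 min. Single incubations; t½ and CLint taken from the elimination rate constant.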

HT-29 [9] = test: Antiangiogenic activity in human HT29 cells assessed as reduction in VEGF secretion at 5 uM after 24 hrs by ELISA; type: functional, cell-based; outline: as §1
Tubulin (Homo sapiens) [10] = molecular target: T1, Tubulin (Homo sapiens) (UniProt P68371+Q9H4B7+P0DPH7+P68366+Q13509+Q71U36+P04350+Q3ZCM7+P07437+P68363+Q9BQE3+Q6PEY2+Q13885+Q9BVA1+Q9BUF5); test: Binding affinity to tubulin in human MCF7 cells assessed as inhibition of tubulin-EBI adduct formation preincubated for 2 hrs followed by EBI addition and measured after 1.5 hrs by Western blotting analysis; type: cell-based; settings: time 3.5 hrs
Outline: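 MCF-7 cells (5 × 10^4/well) were incubated overnight, then given vehicle (0.1% v/v ethanol) or compound at 10 µM for 2 h. Selected wells then received EBI (100 µM) for 1.5 h. Cells were washed in ice-cold PBS, lysed in Laemmli buffer and run on SDS-PAGE. Blots were probed for β-tubulin and the β-tubulin–EBI adduct, with GAPDH as loading control. Three independent experiments.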

HT-29 [11] = test: Cell cycle arrest in human HT-29 cells assessed as accumulation at G2/M phase at 1 uM measured after 48 hrs by PI staining based flow cytometry analysis (reference value: 11 %); type: functional; outline: as §3
[12] = Selectivity index, ratio of IC50 for human MCF7 cells to IC50 for human HT-29 cells assessed as reduction in cell viability after 72 hrs by alamar blue assay; type: functional
HT-29 [13] = test: Induction of apoptosis in human HT29 cells assessed as cell apoptosis at 1 uM after 48 hrs by Annexin V-FITC and propidium iodide staining based flow cytometry; type: functional; outline: as §2
HT-29 [14] = test: Antiangiogenic activity in human HT-29 cells assessed as increase in IL-1RA secretion at 5 uM after 24 hrs by ELISA; type: functional, cell-based; outline: as §1
HT-29 [15] = test: Induction of apoptosis in human HT29 cells assessed as cell apoptosis at 1 uM after 24 hrs by Annexin V-FITC and propidium iodide staining based flow cytometry; type: functional; outline: as §2
Tubulin (Homo sapiens) [16] = molecular target: T1, Tubulin (Homo sapiens); test: Induction of microtubule depolymerization in human MCF7 cells assessed as induction of spindle formation at 10 to 50 nM for 5 hrs by immunofluorescence staining based confocal microscopic analysis; type: cell-based; settings: dose 10-50 nM
Outline: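 MCF-7 cells were seeded at 1 × 10^5 cells/mL on chamber slides and treated at 0.01, 0.05 and 0.1 µM. Controls were vehicle (1% v/v ethanol), CA-4 (0.01 µM) and paclitaxel (1 µM). Cells were fixed and stained with anti-α-tubulin-FITC (DM1A) and Alexa Fluor 488, then counterstained with DAPI. Imaging was by confocal microscopy over three separate experiments.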

HT-29 [17] = test: Induction of apoptosis in human HT29 cells assessed as necrotic cells at 1 uM after 72 hrs by Annexin V-FITC and propidium iodide staining based flow cytometry (reference value: 3 %); type: functional; outline: as §2

Compound: COc1ccc([C@H]2[C@H](O)C(=O)N2c2cc(OC)c(OC)c(OC)c2)cc1F
- inhibition (Bos taurus): Active
- Activity (HT-29 [1]): inactive
- Activity (HT-29 [2]): 11%
- Activity (HT-29 [3]): 11%
- Activity (MCF7 [4]): 20%
- Activity (HT-29 [5]): 64%
- Activity (MCF7 [6]): Active
- Activity (MCF7 [7]): Dose-dependent effect
- half-life at 3 µM [8]: 1.63 h
- Activity (HT-29 [9]): inactive
- Activity (Tubulin (Homo sapiens) [10]): Active
- Activity (HT-29 [11]): 57%
- Ratio IC50 [12]: 7.33
- Activity (HT-29 [13]): 25%
- Activity (HT-29 [14]): Active
- Activity (HT-29 [15]): 21%
- Activity (Tubulin (Homo sapiens) [16]): Active
- Activity (HT-29 [17]): 22%
